Laboratory results: PubChem BioAssay AID588760 (Johns Hopkins Ion Channel Center, 2011)
Active and inactive are the calls of the source.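 How the source made its calls: active means fitted dose response curve and peak inhibition of the Kir2.1 potassium channel above 30% at some dose; inactive means no dose response or no inhibition at any dose.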

Each molecule was assayed against Inward rectifier potassium channel 2 (Mus musculus) (UniProt P35561) (assay: Kir2.1 channel inhibition, specificity check, SAR follow-up, selectivity assay for KCNK9 inhibitor project, cell-based, FluxOR thallium flux, CRC round 3 (AID 588760)). Settings: Kir2.1-expressing cells, 20 min; series mostly up to 30 µM; thallium flux ratio, lower = inhibition: at the top concentration.
Sequence of Inward rectifier potassium channel 2 (Mus musculus) (P35561 whole entry, looked up): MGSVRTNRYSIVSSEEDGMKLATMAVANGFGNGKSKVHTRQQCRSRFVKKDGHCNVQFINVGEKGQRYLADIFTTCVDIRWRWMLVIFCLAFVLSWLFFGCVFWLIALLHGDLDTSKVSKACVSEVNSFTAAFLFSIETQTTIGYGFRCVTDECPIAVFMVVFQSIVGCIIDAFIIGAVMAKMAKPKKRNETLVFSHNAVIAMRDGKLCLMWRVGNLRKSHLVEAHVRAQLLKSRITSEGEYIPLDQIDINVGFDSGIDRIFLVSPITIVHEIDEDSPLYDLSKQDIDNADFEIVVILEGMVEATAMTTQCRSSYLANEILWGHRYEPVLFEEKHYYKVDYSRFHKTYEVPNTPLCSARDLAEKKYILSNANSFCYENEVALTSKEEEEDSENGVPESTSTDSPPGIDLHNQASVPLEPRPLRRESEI
Outline: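 Assay system: FluxOR-loaded Kir2.1 HEK293 cells; Also added: K2SO4/Tl2SO4 stimulus; Replicates: at least duplicate measurements per concentration; Measured by: kinetic fluorescence of thallium-sensitive dye; Incubation: dye loading 90 min RT, compound 20 min RT pre-stimulus.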
For `CC(C1CC2CCC1C2)n1c(-c2cccs2)n[nH]c1=S` (stereo unspecified), the “thallium flux ratio, lower = inhibition” value was 1.23 (inactive). `CC(C1CC2CCC1C2)n1c(SCC(=O)c2ccc3c(c2)OCO3)nnc1-c1ccco1` (stereo unspecified) was tested, and the “thallium flux ratio, lower = inhibition” value was 1.49 (inactive). `COc1cccc(Cc2n[nH]c(=S)n2C(C)C2CC3CCC2C3)c1` (stereo unspecified) was tested, and the “thallium flux ratio, lower = inhibition” value was 1.77 (inactive). `CC(C1CC2CCC1C2)n1c(-c2cccn2C)n[nH]c1=S` (stereo unspecified) was tested, and the “thallium flux ratio, lower = inhibition” value was 1.64 (inactive). `CSc1nnc(-c2ccco2)n1C(C)C1CC2CCC1C2` (stereo unspecified) was tested, and the “thallium flux ratio, lower = inhibition” value was 0.744 (inactive). In the case of `CC(C1CC2CCC1C2)n1c(SCC(=O)c2ccccc2)nnc1-c1ccco1` (stereo unspecified), the “thallium flux ratio, lower = inhibition” value is reported as 0.756 (inactive). `CC(C)Oc1ccccc1C(=O)Nc1cccc(NC(=O)c2ccccc2OC(F)(F)F)c1` was tested, and the “thallium flux ratio, lower = inhibition” value was 1.86 (inactive). `COc1cccc(C(=O)CSc2nnc(-c3ccco3)n2C(C)C2CC3CCC2C3)c1` (stereo unspecified) was tested, and the “thallium flux ratio, lower = inhibition” value was 1.4 (inactive). With `CC(c1cccc2ccccc12)n1c(-c2ccco2)n[nH]c1=S` (stereo unspecified) the “thallium flux ratio, lower = inhibition” value was 1.43 (inactive). In the case of `CC(C1CC2CCC1C2)n1c(SCc2ccccc2)nnc1-c1ccco1` (stereo unspecified), the “thallium flux ratio, lower = inhibition” value is reported as 1.08 (inactive). In the case of `CC(C1CC2CCC1C2)n1c(-c2ccco2)n[nH]c1=O` (stereo unspecified), the “thallium flux ratio, lower = inhibition” value is reported as 1.56 (inactive). `CC(C1CC2CCC1C2)n1c(SCC(=O)c2ccc(Cl)c(Cl)c2)nnc1-c1ccco1` (stereo unspecified) was tested, and the “thallium flux ratio, lower = inhibition” value was 1.98 (inactive). In the case of `CC(C1CC2CCC1C2)n1c(-c2ccco2)nnc1C(F)(F)F` (stereo unspecified), the “thallium flux ratio, lower = inhibition” value is reported as 1.18 (inactive). With `C[C@H](C1CCCCC1)n1c(-c2ccco2)n[nH]c1=S` the “thallium flux ratio, lower = inhibition” value was 1.4 (inactive). For `S=c1[nH]nc(-c2ccco2)n1CC1CC2CCC1C2` (stereo unspecified), the “thallium flux ratio, lower = inhibition” value was 1.13 (inactive). For `CC(C1CC2CCC1C2)n1c(SCC#N)nnc1-c1cccs1` (stereo unspecified), the “thallium flux ratio, lower = inhibition” value was 1.26 (inactive). With `CC(C1CC2CCC1C2)n1cnnc1-c1ccco1` (stereo unspecified) the “thallium flux ratio, lower = inhibition” value was 1.88 (inactive). For `CC(C1CC2CCC1C2)n1c(-c2ccccn2)n[nH]c1=S` (stereo unspecified), the “thallium flux ratio, lower = inhibition” value was 1.72 (inactive). In the case of `CC(C1CC2CCC1C2)N(C)C(=O)c1ccco1` (stereo unspecified), the “thallium flux ratio, lower = inhibition” value is reported as 1.97 (inactive). `COc1ccc(C(=O)CSc2nnc(-c3ccco3)n2C(C)C2CC3CCC2C3)cc1OC` (stereo unspecified) was tested, and the “thallium flux ratio, lower = inhibition” value was 1.32 (inactive). In the case of `CC(C1CC2CCC1C2)n1c(-c2cccc(N(C)C)c2)n[nH]c1=S` (stereo unspecified), the “thallium flux ratio, lower = inhibition” value is reported as 1.34 (inactive).
